This passage reports Activity, inhibition and EC50 results from ChEMBL document CHEMBL3632601, “Actinoramide A Identified as a Potent Antimalarial from Titration-Based Screening of Marine Natural Product Extracts” (J Nat Prod, 2015).

Calls of active or inactive are those of the source. The rule behind the calls is not given here.

The test system of data set [1] is HEK293. The experiment in a line: Cytotoxicity against human HEK293 cells after 72 hrs by CellTiter-Glo assay. The conditions noted are these: hek293, 72 h. On the technique in general: In ATP-based viability assays light output follows the ATP content of the culture.
For data set [2], the system named is Plasmodium falciparum. The data set is described as follows: Antiplasmodial activity against Plasmodium falciparum GB4 after 72 hrs by SYBR green DNA-staining parasite viability assay. The data set is classed as functional, organism-based. Summed up:
(§1)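 Intra-erythrocytic P. falciparum growth in 1536-well format. Infected RBCs at 0.3% parasitemia and 2.5% hematocrit (final) were exposed to compound at 37 °C, 5% CO2, for 72 h. Lysis buffer was added (Tris-HCl, EDTA, saponin, Triton X-100, SYBR Green I), followed by overnight incubation in the dark at 22–24 °C. Fluorescence read at 485/535 nm. Artemisinin and mefloquine served as positive controls, DMSO as negative. EC50 from curve fits, duplicate titrations.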

The test system of data set [3] is Plasmodium falciparum. The experiment in a line: Antiplasmodial activity against Plasmodium falciparum HB3 after 72 hrs by SYBR green DNA-staining parasite viability assay. The data set is classed as functional, organism-based. Summed up: as §1
For data set [4], the system named is HepG2. The experiment in a line: Cytotoxicity against human HepG2 cells after 72 hrs by CellTiter-Glo assay. The conditions noted are these: hepg2, 72 h.
The test system of data set [5] is Plasmodium falciparum. The data set is described as follows: Antiplasmodial activity against Plasmodium falciparum 7G8 after 72 hrs by SYBR green DNA-staining parasite viability assay. The data set is classed as functional, organism-based. Summed up: as §1
Data set [6] concerns Plasmodium falciparum. The data set is described as follows: Antiplasmodial activity against Plasmodium falciparum cp250 after 72 hrs by SYBR green DNA-staining parasite viability assay. The data set is classed as functional, organism-based. Summed up: as §1
Data set [7] relates to Plasmodium falciparum. The experiment in a line: Antiplasmodial activity against Plasmodium falciparum Dd2 after 72 hrs by SYBR green DNA-staining parasite viability assay. The data set is classed as functional, organism-based. Summed up:
as §1

Data set [8] concerns Plasmodium falciparum. The experiment in a line: Inhibition of aspartyl protease activity of plasmepsin in Plasmodium falciparum extracts using EDANSCOCH2CH2CO-ALERMFLSFP-Dap(DABCYL)OH as substrate after 15 mins by fluorescence assay. Summed up:
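Saponin-treated, RBC-depleted P. falciparum extract (plasmepsin pellet, 0.16% final) in 100 mM sodium acetate pH 5.0, 20% glycerol. Compound pin-transferred, then 15 min preincubation with enzyme. EDANS-DABCYL Plasmepsin II substrate added at 5 or 10 μM final, under KM conditions. Fluorescence (ex 336/em 490 nm) read over 3 h. EC50 calculated from plotted data.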

For data set [9], the system named is Jurkat. The data set is described as follows: Cytotoxicity against human Jurkat cells after 72 hrs by SYBR Green viability assay. The data set is classed as cell-based.

As for `COCC(=O)N[C@@H](C(=O)N1NCCC[C@H]1C(=O)N[C@@H](Cc1ccccc1)[C@@H](O)[C@H](C)C(=O)NC1CNC(=O)NC1=O)[C@H](O)C(C)C` (some centres not stated), the Activity entry in [1] and in [4] was “Non-toxic” in each case. Besides, the outcome in data set [2], in [3], in data set [5], in [6] and in data set [7] was inactive.
As to `COCC(=O)N[C@@H](C(=O)N1NCCC[C@H]1C(=O)N[C@@H](Cc1ccccc1)[C@@H](O)[C@H](C)C(=O)N[C@H]1CCN(C(C)=O)C1=O)[C@H](O)C(C)C`, the Activity result in [1] and in data set [4] was “Non-toxic” in each case. Also, the result in data set [2], in data set [3], in [5], in data set [6] and in data set [7] was Active.
Consider `COCC(=O)N[C@@H](C(=O)N1NCCC[C@H]1C(=O)N[C@@H](Cc1ccccc1)[C@@H](O)[C@H](C)C(=O)N[C@H]1CCN(C(N)=O)C1=O)[C@H](O)C(C)C`, for which the Activity entry in data set [1] and in [4] was “Non-toxic” each time. Besides, in data set [8], the inhibition result was “inactive”. In addition, the EC50 was determined as 90000 nM in data set [9]; 200 nM in data set [2] (GB4, 72 h); 200 nM in [3] (HB3, 72 h); 200 nM in [5] (7G8, 72 h); 200 nM in data set [6] (cp250, 72 h); 200 nM in [7] (Dd2, 72 h).
Turning to `COCC(=O)N[C@@H](C(=O)N1NCCC[C@H]1C(=O)N[C@@H](Cc1ccccc1)[C@@H](O)[C@H](C)C(=O)N[C@@H]1CCN(C(N)=O)C1=O)[C@H](O)C(C)C`, the Activity result in [1] and in data set [4] was “Non-toxic” each time. Moreover, the outcome in data set [2], in data set [3], in data set [5], in data set [6] and in data set [7] was Active.
Turning to `COCC(=O)N[C@@H](C(=O)N1NCCC[C@H]1C(=O)N[C@@H](Cc1ccccc1)[C@@H](O)[C@H](C)C(=O)N[C@H]1CCNC1=O)[C@H](O)C(C)C`, the Activity result in data set [1] and in [4] was “Non-toxic” throughout. Moreover, the outcome in [2], in data set [3], in data set [5], in [6] and in data set [7] was Active.
For the compound `COCC(=O)N[C@@H](C(=O)N1NCCC[C@H]1C(=O)N[C@@H](Cc1ccccc1)[C@@H](O)[C@H](C)C(=O)N[C@H]1CCC(=O)NC1=O)[C@H](O)C(C)C`, the Activity result in data set [1] and in [4] was “Non-toxic” each time. The EC50 in [9] was found to be 30000 nM.
With `COCC(=O)N[C@@H](C(=O)N1N=CCC[C@H]1C(=O)N[C@@H](Cc1ccccc1)[C@@H](O)[C@H](C)C(=O)N[C@H]1CCN(C(N)=O)C1=O)[C@H](O)C(C)C`, the Activity entry in data set [1] and in [4] was “Non-toxic” each time. The outcome in data set [2], in data set [3], in data set [5], in data set [6] and in [7] was Active.

For orientation: EC50 means the concentration giving half of the maximal effect.
